Assay results reported in PMC10806771 (Chemical Science, 2023).
Entries after “also recorded” stand apart in the source; their conditions may differ.

Legend:
trastuzumab [1] = target: T1, trastuzumab (Homo sapiens, UniProt P01857); assay: Random conjugation experiments with trastuzumab, LC-FTMS; format: biochemical; conditions: 10 eq., 16h, RT, pH 9.5
trastuzumab [2] = target: T1, trastuzumab; assay: Template-directed conjugation to trastuzumab, LC-FTMS analysis; format: biochemical; conditions: payload transferred with Fc-III-L6Orn carbonate reactive conjugate
[3] = cited from earlier work
[4] = tested on: mice bearing MDA-MB-231 (PD-L1hi) tumor xenograft; assay: [64Cu]Cu-atezolizumab biodistribution study; format: in vivo, mouse; conditions: n = 4, ± SD
Outline: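 Each received an i.v. dose of 0.25 MBq labelled conjugate (0.05 μg), given with 49.95 μg unlabelled parent antibody to saturate nonspecific Fc receptors. Animals were killed at 2, 24 and 48 h; organs collected, weighed and counted, and results given as %ID g−1. Blocking group at 24 h: co-injected 2 mg unlabelled antibody per mouse. n = 4 per group.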

[5] = tested on: mice bearing MDA-MB-231 xenograft; assay: [64Cu]Cu-atezolizumab PET/CT imaging study; format: in vivo, mouse; conditions: 9 MBq i.v.; 2, 24, 48 h
[6] = 24 h p.i. + blocking (2 mg cold atezolizumab)

T1 sequence (P01857 1-330 isoform P01857-1): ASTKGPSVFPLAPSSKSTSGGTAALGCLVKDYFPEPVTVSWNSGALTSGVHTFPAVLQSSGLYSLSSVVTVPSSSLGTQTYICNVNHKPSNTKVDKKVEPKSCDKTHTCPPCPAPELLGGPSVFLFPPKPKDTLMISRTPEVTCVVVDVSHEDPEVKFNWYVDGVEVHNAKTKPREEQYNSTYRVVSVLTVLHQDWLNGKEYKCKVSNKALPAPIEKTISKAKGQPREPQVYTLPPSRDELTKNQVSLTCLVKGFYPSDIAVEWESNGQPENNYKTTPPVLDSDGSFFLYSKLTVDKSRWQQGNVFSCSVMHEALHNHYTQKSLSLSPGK

Compound: O=C(O)CN1CCN(CC(=O)O)CCN(CC(=O)ON2C(=O)CCC2=O)CCN(CC(=O)O)CC1 [DOTA-NHS]
- Labeled mAb (trastuzumab [1]): 73%
- Selectivity Fc/Fab (trastuzumab [1]): 1.46

Compound: DCAWH N GELVWCT NH2 (disulfide) [DM1]
- Labeled mAb (trastuzumab [2]): 73%
- Selectivity Fc/Fab (trastuzumab [2]): 5.70

Compound: DCAWH N GELVWCT NH2 (disulfide) [DM4]
- Labeled mAb (trastuzumab [2]): 68%
- Selectivity Fc/Fab (trastuzumab [2]): 6.80

Compound: DCAWH N GELVWCT NH2 (disulfide) [FITC]
- Labeled mAb (trastuzumab [2]): 95%
- Selectivity Fc/Fab (trastuzumab [2]): Fc selective

Compound: DCAWH N GELVWCT NH2 (disulfide) [NODAGA]
- Labeled mAb (trastuzumab [2]): 97%
- Selectivity Fc/Fab (trastuzumab [2]): Fc selective

Compound: PNU-159682
- Labeled mAb (trastuzumab [2]): 46%
- Selectivity Fc/Fab (trastuzumab [2]): 5.40
- Cytotoxicity relative to doxorubicin [3]: more than thousandfold increased cytotoxicity compared to doxorubicin

Compound: [^64Cu]Cu-atezolizumab: atezolizumab-NODAGA prepared with Fc-III-L6Orn-carbonate-NODAGA, radiolabeled with copper-64
- Biodistribution, Blood ([4]; 2 h p.i., i.v. 0.25 MBq): 6.3 ± 3.8 % ID g^−1
- Biodistribution, Bone ([4]; 2 h p.i., i.v. 0.25 MBq): 2.5 ± 0.4 % ID g^−1
- Biodistribution, Heart ([4]; 2 h p.i., i.v. 0.25 MBq): 7.8 ± 0.6 % ID g^−1
- Biodistribution, Kidney ([4]; 2 h p.i., i.v. 0.25 MBq): 11.8 ± 1.3 % ID g^−1
- Biodistribution, Large intestine ([4]; 2 h p.i., i.v. 0.25 MBq): 1.2 ± 0.5 % ID g^−1
- Biodistribution, Liver ([4]; 2 h p.i., i.v. 0.25 MBq): 8.2 ± 0.1 % ID g^−1
- Biodistribution, Lung ([4]; 2 h p.i., i.v. 0.25 MBq): 14.3 ± 1 % ID g^−1
- Biodistribution, Muscle ([4]; 2 h p.i., i.v. 0.25 MBq): 1.3 ± 0.1 % ID g^−1
- Biodistribution, Pancreas ([4]; 2 h p.i., i.v. 0.25 MBq): 1.8 ± 1.6 % ID g^−1
- Biodistribution, Skin ([4]; 2 h p.i., i.v. 0.25 MBq): 1.1 ± 0.3 % ID g^−1
- Biodistribution, Small intestine ([4]; 2 h p.i., i.v. 0.25 MBq): 3.8 ± 0.9 % ID g^−1
- Biodistribution, Spleen ([4]; 2 h p.i., i.v. 0.25 MBq): 28.1 ± 4 % ID g^−1
- Biodistribution, Stomach ([4]; 2 h p.i., i.v. 0.25 MBq): 1.6 ± 0.6 % ID g^−1
- Biodistribution, Tumor (MDA-MB-231) ([4]; 2 h p.i., i.v. 0.25 MBq): 5 ± 1.2 % ID g^−1
- Biodistribution, Blood [4, 6]: 10.9 ± 0.9 % ID g^−1
- Biodistribution, Bone [4, 6]: 1.7 ± 0.1 % ID g^−1
- Biodistribution, Heart [4, 6]: 4 ± 0.3 % ID g^−1
- Biodistribution, Kidney [4, 6]: 4.2 ± 0.1 % ID g^−1
- Biodistribution, Large intestine [4, 6]: 2.7 ± 0.2 % ID g^−1
- Biodistribution, Liver [4, 6]: 5.3 ± 0.6 % ID g^−1
- Biodistribution, Lung [4, 6]: 6.4 ± 0.7 % ID g^−1
- Biodistribution, Muscle [4, 6]: 1 ± 0.2 % ID g^−1
- Biodistribution, Pancreas [4, 6]: 3.6 ± 0.2 % ID g^−1
- Biodistribution, Skin [4, 6]: 2.5 ± 0.4 % ID g^−1
- Biodistribution, Small intestine [4, 6]: 2.6 ± 0.1 % ID g^−1
- Biodistribution, Spleen [4, 6]: 17.9 ± 0.1 % ID g^−1
- Biodistribution, Stomach [4, 6]: 1.5 ± 0.3 % ID g^−1
- Biodistribution, Tumor (MDA-MB-231) [4, 6]: 4.3 ± 1 % ID g^−1
- Biodistribution, Blood ([4]; 24 h p.i., i.v. 0.25 MBq): 3.1 ± 1.7 % ID g^−1
- Biodistribution, Bone ([4]; 24 h p.i., i.v. 0.25 MBq): 4.2 ± 1.7 % ID g^−1
- Biodistribution, Heart ([4]; 24 h p.i., i.v. 0.25 MBq): 6.8 ± 0.5 % ID g^−1
- Biodistribution, Kidney ([4]; 24 h p.i., i.v. 0.25 MBq): 11.9 ± 1.3 % ID g^−1
- Biodistribution, Large intestine ([4]; 24 h p.i., i.v. 0.25 MBq): 6.1 ± 0.9 % ID g^−1
- Biodistribution, Liver ([4]; 24 h p.i., i.v. 0.25 MBq): 11.8 ± 1.9 % ID g^−1
- Biodistribution, Lung ([4]; 24 h p.i., i.v. 0.25 MBq): 14.2 ± 1.9 % ID g^−1
- Biodistribution, Muscle ([4]; 24 h p.i., i.v. 0.25 MBq): 2.8 ± 0.6 % ID g^−1
- Biodistribution, Pancreas ([4]; 24 h p.i., i.v. 0.25 MBq): 9.6 ± 3.6 % ID g^−1
- Biodistribution, Skin ([4]; 24 h p.i., i.v. 0.25 MBq): 2.7 ± 0.7 % ID g^−1
- Biodistribution, Small intestine ([4]; 24 h p.i., i.v. 0.25 MBq): 8.7 ± 0.9 % ID g^−1
- Biodistribution, Spleen ([4]; 24 h p.i., i.v. 0.25 MBq): 42.8 ± 10.7 % ID g^−1
- Biodistribution, Stomach ([4]; 24 h p.i., i.v. 0.25 MBq): 4.5 ± 2.3 % ID g^−1
- Biodistribution, Tumor (MDA-MB-231) ([4]; 24 h p.i., i.v. 0.25 MBq): 11.4 ± 1.8 % ID g^−1
- Biodistribution, Blood ([4]; 48 h p.i., i.v. 0.25 MBq): 2 ± 1.2 % ID g^−1
- Biodistribution, Bone ([4]; 48 h p.i., i.v. 0.25 MBq): 2.2 ± 0.4 % ID g^−1
- Biodistribution, Heart ([4]; 48 h p.i., i.v. 0.25 MBq): 3.8 ± 0.6 % ID g^−1
- Biodistribution, Kidney ([4]; 48 h p.i., i.v. 0.25 MBq): 8 ± 1.8 % ID g^−1
- Biodistribution, Large intestine ([4]; 48 h p.i., i.v. 0.25 MBq): 3.7 ± 1 % ID g^−1
- Biodistribution, Liver ([4]; 48 h p.i., i.v. 0.25 MBq): 8.5 ± 1.6 % ID g^−1
- Biodistribution, Lung ([4]; 48 h p.i., i.v. 0.25 MBq): 6.6 ± 0.7 % ID g^−1
- Biodistribution, Muscle ([4]; 48 h p.i., i.v. 0.25 MBq): 1.1 ± 0.1 % ID g^−1
- Biodistribution, Pancreas ([4]; 48 h p.i., i.v. 0.25 MBq): 3.1 ± 0.2 % ID g^−1
- Biodistribution, Skin ([4]; 48 h p.i., i.v. 0.25 MBq): 2 ± 0.8 % ID g^−1
- Biodistribution, Small intestine ([4]; 48 h p.i., i.v. 0.25 MBq): 4.8 ± 1.3 % ID g^−1
- Biodistribution, Spleen ([4]; 48 h p.i., i.v. 0.25 MBq): 21.3 ± 6.5 % ID g^−1
- Biodistribution, Stomach ([4]; 48 h p.i., i.v. 0.25 MBq): 2.1 ± 0.5 % ID g^−1
- Biodistribution, Tumor (MDA-MB-231) ([4]; 48 h p.i., i.v. 0.25 MBq): 5.5 ± 2.1 % ID g^−1
- PET observations [5]: an important uptake of the radiotracer was observed in liver and in spleen; also recorded: increased contrast of the tumor over time with an optimum at 24 h
